The results in this text go back to ChEMBL document CHEMBL1144824, “Oximes: metabolic activation and structure-allergenic activity relationships” (J Med Chem, 2008).

Where only a bound is given, the exact number is not on record here.

Data set [1] concerns Mus musculus. In words: Dermal toxicity in CBA/Ca mouse assessed as skin sensitization stimulation index by measuring increase in [3H]thymidine incorporation at 0.1% w/v administered on ear dorsum by local lymph node assay relative to control. The format is organism-based, Skin of body. The settings on record: in vivo, topical_or_ocular. A digest of the protocol:
(§1)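 Female CBA/Ca mice, 8 weeks, n = 3 or 4 per group, 25 µL of test compound in vehicle per OECD 429 LLNA; vehicle-only controls. Day 5: 250 µL PBS with 20 µCi [3H]thymidine i.v. After 5 h, draining auricular nodes were pooled per group, cells suspended and counted by β-scintillation. SI = mean dpm/node of test group over control; SI above 3 counted positive.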
(Incorporation of labelled thymidine or its analogues reports DNA synthesis.)

For data set [2], the species on record is Mus musculus. As to the kind of experiment: Dermal toxicity in CBA/Ca mouse assessed as drug level inducing 3 times increase in skin sensitization stimulation index by measuring [3H]thymidine incorporation relative to control. The settings on record: in vivo. Type of data set: organism-based. An outline of the steps:
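Local lymph node assay per OECD Guideline 429 in female CBA/Ca mice, 8 weeks old, groups of 3 or 4. Each mouse got 25 µL of test compound in vehicle; controls got vehicle alone. Five days after first treatment, mice were dosed i.v. with 20 µCi [3H]thymidine in PBS. Auricular lymph nodes were pooled per group 5 h later and counted by β-scintillation. Value is the concentration giving SI (test/control) of 3.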

Data set [3] concerns Mus musculus. In words: Dermal toxicity in CBA/Ca mouse assessed as skin sensitization stimulation index by measuring increase in [3H]thymidine incorporation at 20% w/v administered on ear dorsum by local lymph node assay relative to control. The format is organism-based, Skin of body. Particulars: in vivo, topical_or_ocular. An outline of the steps:
as §1

Data set [4] has as its system Mus musculus. As to the kind of experiment: Dermal toxicity in CBA/Ca mouse assessed as skin sensitization stimulation index by measuring increase in [3H]thymidine incorporation at 5% w/v administered on ear dorsum by local lymph node assay relative to control. The format is organism-based, Skin of body. The settings on record: in vivo, topical_or_ocular. An outline of the steps:
as §1

Data set [5] relates to Mus musculus. As to the kind of experiment: Dermal toxicity in CBA/Ca mouse assessed as skin sensitization stimulation index by measuring increase in [3H]thymidine incorporation at 1% w/v administered on ear dorsum by local lymph node assay relative to control. Type of data set: organism-based, Skin of body. The settings on record: in vivo, topical_or_ocular. An outline of the steps: as §1

Data set [6] in a line: Dermal toxicity in CBA/Ca mouse assessed as skin sensitization stimulation index by measuring increase in [3H]thymidine incorporation at 10% w/v administered on ear dorsum by local lymph node assay relative to control. Also on record: species or system Skin of body. The settings on record: in vivo, topical_or_ocular. A digest of the protocol: as §1

`CC1=CCCC/C1=N\O`: the Activity in data set [1] was 1; in data set [2], 160 mM; in data set [3], 11.3; in data set [4], 5.03; in data set [5], 2.36; in data set [6] it was 7.91.

Consider `O/N=C\c1ccccc1`, for which the Activity in data set [1] is 1.75; in data set [2], more than 1700 mM; in data set [3] it was 2.56; in data set [4], 1.55; in data set [5], 1.8; in data set [6] it was 2.33.

For the compound `O/N=C1/C=CCCC1`, the Activity in data set [1] came to 1.54; in data set [2] it was 55 mM; in data set [4], 7.6; in data set [5], 4.1.

In the case of `CC1=C/C(=N/O)CCC1`, the Activity in data set [1] turned out to be 0.76; in data set [2] it was 180 mM; in data set [3] it was 7.3; in data set [4], 5.06; in data set [5], 2.1; in data set [6], 5.34.

`C/C=C/C(CC)=N/O`: the Activity in data set [1] stood at 0.99; in data set [2], 790 mM; in data set [3], 6.62; in data set [4], 1.69; in data set [5], 0.99; in data set [6], 3.34.

Regarding `CC1=C(C)/C(=N/O)CCC1`, the Activity was 1.1 in data set [1]; more than 1400 mM in data set [2]; 1.3 in data set [3]; 1.43 in data set [4]; 1.24 in data set [5]; 1.16 in data set [6].

`ON=C1CCCCC1` [CYCLOHEXANONE OXIME]: the Activity is 0.96 in data set [1]; more than 1800 mM in data set [2]; 0.84 in data set [3]; 0.77 in data set [4]; 0.9 in data set [5]; 1.17 in data set [6].
